Activity calls are given as the source filed them. No cut-off for these calls is given here.
Tests used:
Homo sapiens = species: Homo sapiens; assay: Binding affinity to L3MBTL3 D381A mutant (unknown origin) by ITC assay
[1] = biological target: T1, Lethal(3)malignant brain tumor-like protein 3 (Homo sapiens, UniProt Q96JM7); assay: Binding affinity to L3MBTL3 (unknown origin) by ITC assay
T1 sequence (Q96JM7 whole entry): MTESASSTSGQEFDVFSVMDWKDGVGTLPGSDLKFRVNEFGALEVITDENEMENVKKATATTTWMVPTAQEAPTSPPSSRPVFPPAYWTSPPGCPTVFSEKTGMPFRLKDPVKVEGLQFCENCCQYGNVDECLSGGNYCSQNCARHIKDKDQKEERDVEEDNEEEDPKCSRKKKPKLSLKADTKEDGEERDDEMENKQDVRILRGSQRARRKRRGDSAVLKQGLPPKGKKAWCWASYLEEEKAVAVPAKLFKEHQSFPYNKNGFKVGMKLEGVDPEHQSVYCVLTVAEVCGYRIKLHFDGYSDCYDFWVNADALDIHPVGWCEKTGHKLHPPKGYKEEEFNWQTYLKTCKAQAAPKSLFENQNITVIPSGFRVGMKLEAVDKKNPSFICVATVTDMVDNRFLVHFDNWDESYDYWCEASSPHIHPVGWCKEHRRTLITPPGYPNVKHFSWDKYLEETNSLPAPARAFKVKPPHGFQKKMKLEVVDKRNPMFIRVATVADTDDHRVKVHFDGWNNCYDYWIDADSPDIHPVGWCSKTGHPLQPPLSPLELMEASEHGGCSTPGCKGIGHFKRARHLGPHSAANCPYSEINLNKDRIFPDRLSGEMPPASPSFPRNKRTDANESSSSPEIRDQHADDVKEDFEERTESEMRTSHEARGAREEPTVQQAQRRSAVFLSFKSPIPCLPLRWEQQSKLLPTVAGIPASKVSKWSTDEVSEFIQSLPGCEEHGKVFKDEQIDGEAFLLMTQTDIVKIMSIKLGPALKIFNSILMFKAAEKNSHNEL

[2] = biological target: T2, Muscarinic acetylcholine receptor M1 (Homo sapiens, UniProt P11229); assay: Antagonist activity at human M1 receptor assessed as reduction in acetylcholine-induced response by Schild analysis; format: functional; settings: read-out: pA2 (converted)
T2 sequence (P11229 whole entry): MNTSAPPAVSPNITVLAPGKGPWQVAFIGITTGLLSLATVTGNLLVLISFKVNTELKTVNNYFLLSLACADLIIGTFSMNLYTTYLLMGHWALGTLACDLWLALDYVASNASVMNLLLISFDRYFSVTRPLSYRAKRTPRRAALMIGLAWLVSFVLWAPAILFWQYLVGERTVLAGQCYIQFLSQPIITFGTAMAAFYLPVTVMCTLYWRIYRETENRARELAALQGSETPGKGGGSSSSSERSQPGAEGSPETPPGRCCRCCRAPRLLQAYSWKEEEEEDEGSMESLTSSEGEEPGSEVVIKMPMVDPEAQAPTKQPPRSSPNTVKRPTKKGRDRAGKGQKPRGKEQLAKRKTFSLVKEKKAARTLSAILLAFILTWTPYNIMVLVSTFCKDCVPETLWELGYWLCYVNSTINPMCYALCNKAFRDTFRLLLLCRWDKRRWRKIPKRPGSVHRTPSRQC

[3] = biological target: Muscarinic acetylcholine receptor M2 (Homo sapiens) (UniProt P08172); assay: Agonist activity at human M2 receptor; format: functional
Chain of Muscarinic acetylcholine receptor M2 (Homo sapiens) (P08172 whole entry): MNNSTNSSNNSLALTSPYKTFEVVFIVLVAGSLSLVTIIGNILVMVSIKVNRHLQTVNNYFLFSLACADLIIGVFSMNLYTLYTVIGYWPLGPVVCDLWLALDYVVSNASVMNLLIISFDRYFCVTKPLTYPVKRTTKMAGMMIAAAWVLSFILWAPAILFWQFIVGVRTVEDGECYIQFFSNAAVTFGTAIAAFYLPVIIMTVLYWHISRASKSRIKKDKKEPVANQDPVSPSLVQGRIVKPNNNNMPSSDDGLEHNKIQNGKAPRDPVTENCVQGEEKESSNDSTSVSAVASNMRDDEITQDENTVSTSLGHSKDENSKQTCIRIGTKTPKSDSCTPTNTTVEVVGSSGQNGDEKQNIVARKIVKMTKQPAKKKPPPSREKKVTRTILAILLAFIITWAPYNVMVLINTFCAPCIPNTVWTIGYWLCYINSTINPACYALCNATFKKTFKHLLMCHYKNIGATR

[4] = biological target: Muscarinic acetylcholine receptor M1 (Homo sapiens) (UniProt P11229); assay: Agonist activity at human M1 receptor; format: functional
[5] = biological target: Scm-like with four MBT domains protein 1 (Homo sapiens, UniProt Q9UHJ3); assay: Inhibition of MBT domain containing SFMBT (unknown origin) using H4K20me2 peptide by Alpha-Screen methylated histone peptide competition assay
[6] = biological target: Lethal(3)malignant brain tumor-like protein 4 (Homo sapiens, UniProt Q8NA19); assay: Inhibition of MBT domain containing L3MBTL4 (unknown origin) using H4K20me2 peptide by Alpha-Screen methylated histone peptide competition assay
Chain of Lethal(3)malignant brain tumor-like protein 4 (Q8NA19 whole entry, the tested form may be a part): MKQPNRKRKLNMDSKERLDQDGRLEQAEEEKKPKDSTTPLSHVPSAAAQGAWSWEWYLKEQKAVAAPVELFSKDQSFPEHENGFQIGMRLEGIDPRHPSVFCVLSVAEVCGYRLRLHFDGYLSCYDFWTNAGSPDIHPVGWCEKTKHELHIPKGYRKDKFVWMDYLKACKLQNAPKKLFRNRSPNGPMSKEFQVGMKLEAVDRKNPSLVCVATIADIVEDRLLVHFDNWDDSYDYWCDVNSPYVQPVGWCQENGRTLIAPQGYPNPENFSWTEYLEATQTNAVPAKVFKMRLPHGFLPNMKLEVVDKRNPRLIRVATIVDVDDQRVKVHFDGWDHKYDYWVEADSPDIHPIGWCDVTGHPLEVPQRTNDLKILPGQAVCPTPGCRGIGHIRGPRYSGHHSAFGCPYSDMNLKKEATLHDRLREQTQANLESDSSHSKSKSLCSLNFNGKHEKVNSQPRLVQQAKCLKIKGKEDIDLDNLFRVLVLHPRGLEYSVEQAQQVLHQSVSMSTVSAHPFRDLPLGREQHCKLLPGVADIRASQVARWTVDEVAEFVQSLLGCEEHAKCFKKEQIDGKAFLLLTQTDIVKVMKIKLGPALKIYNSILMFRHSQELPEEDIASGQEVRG

[7] = Binding affinity to L3MBTL3 F387A mutant (unknown origin) by ITC assay; set-up: species or system Homo sapiens
[8] = Binding affinity to L3MBTL3 H277A mutant (unknown origin) by ITC assay; set-up: species or system Homo sapiens
[9] = biological target: Chromobox protein homolog 7 (Homo sapiens, UniProt O95931); assay: Inhibition of chromo domain containing CBX7 (unknown origin) using H4K20me2 peptide by Alpha-Screen methylated histone peptide competition assay
Chain of Chromobox protein homolog 7 (O95931 whole entry, the tested form may be a part): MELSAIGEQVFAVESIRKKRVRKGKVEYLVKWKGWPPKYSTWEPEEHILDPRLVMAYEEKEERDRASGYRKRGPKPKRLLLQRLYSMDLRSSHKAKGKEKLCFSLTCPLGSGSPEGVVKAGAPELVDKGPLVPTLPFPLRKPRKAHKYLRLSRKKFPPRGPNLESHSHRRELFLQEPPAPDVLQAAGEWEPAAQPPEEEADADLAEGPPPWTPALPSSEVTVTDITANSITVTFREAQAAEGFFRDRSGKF

TP53-binding protein 1 [10] = biological target: T3, TP53-binding protein 1 (Homo sapiens, UniProt Q12888); assay: Inhibition of tudor domain containing 53BP1 (unknown origin) using H4K20me2 peptide by Alpha-Screen methylated histone peptide competition assay
T3 sequence (Q12888 whole entry, the tested form may be a part): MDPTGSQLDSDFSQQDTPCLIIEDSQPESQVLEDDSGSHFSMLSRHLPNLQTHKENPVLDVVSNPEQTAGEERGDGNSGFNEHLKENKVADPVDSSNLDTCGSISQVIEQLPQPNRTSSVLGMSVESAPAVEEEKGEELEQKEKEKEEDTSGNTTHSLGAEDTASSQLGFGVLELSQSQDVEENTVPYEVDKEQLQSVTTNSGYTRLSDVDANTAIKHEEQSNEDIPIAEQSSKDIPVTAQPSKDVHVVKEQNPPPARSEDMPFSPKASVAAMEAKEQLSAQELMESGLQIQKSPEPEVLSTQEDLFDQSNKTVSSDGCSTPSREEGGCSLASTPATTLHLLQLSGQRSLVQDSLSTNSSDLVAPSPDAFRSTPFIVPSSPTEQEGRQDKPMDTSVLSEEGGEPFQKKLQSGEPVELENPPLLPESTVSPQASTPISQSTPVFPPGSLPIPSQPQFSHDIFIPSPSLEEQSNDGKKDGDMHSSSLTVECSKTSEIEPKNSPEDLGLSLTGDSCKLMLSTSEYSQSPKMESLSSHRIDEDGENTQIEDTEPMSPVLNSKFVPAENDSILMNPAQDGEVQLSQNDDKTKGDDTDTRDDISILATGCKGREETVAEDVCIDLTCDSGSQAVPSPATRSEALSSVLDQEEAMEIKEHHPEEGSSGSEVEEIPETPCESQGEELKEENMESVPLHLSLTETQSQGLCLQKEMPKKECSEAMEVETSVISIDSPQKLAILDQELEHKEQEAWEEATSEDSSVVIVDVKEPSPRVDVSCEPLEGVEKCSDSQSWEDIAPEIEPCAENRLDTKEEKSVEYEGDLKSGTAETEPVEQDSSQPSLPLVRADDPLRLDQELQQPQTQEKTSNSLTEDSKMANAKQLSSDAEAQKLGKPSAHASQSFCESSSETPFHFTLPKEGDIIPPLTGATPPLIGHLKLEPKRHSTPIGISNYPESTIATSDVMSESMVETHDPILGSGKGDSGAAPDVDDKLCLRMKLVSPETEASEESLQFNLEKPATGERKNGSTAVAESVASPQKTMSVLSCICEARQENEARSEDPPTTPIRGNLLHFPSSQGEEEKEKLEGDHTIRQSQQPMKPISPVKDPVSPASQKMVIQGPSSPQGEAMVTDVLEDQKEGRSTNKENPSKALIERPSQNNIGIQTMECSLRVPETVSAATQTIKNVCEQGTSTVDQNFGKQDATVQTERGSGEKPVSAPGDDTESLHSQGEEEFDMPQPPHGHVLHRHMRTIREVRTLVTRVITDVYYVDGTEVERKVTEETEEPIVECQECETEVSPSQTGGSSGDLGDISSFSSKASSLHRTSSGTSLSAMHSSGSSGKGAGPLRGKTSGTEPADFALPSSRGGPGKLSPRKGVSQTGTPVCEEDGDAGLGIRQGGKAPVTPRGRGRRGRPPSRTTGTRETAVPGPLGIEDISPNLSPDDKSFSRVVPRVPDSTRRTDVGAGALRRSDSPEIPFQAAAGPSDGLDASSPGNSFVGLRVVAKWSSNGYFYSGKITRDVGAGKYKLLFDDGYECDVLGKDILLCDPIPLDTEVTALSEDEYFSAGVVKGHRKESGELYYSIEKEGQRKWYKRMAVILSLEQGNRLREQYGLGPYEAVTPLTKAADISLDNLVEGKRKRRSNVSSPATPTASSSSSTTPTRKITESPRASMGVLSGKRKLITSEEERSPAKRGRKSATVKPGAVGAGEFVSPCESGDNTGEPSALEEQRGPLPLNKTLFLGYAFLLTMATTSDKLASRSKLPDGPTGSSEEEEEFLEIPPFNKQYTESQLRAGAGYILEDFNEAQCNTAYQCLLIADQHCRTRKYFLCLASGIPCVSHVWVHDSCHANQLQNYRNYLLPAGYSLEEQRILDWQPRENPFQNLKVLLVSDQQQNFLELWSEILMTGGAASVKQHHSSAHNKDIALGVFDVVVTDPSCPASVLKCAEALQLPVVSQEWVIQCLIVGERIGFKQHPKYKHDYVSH

TP53-binding protein 1 [11] = biological target: T3, TP53-binding protein 1; assay: Binding affinity to 53BP1 (unknown origin) by ITC assay
[12] = biological target: Alpha-2C adrenergic receptor (Homo sapiens, UniProt P18825); assay: Inhibition of alpha2C receptor (unknown origin) by radioligand binding assay
Chain of Alpha-2C adrenergic receptor (P18825 whole entry): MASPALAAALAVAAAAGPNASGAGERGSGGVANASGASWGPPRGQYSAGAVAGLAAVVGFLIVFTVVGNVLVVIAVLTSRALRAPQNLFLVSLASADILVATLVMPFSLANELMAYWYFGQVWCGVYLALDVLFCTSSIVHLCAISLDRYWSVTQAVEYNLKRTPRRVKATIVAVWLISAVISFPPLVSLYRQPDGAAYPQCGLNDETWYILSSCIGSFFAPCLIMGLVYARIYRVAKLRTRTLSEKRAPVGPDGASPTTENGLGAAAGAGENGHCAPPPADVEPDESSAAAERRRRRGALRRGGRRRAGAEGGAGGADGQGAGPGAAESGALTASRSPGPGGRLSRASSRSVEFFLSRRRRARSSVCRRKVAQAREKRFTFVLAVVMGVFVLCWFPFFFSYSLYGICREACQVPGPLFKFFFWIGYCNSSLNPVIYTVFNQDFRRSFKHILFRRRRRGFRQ

[13] = biological target: Sodium-dependent dopamine transporter (Homo sapiens, UniProt Q01959); assay: Inhibition of DAT (unknown origin) by radioligand binding assay
Chain of Sodium-dependent dopamine transporter (Q01959 whole entry): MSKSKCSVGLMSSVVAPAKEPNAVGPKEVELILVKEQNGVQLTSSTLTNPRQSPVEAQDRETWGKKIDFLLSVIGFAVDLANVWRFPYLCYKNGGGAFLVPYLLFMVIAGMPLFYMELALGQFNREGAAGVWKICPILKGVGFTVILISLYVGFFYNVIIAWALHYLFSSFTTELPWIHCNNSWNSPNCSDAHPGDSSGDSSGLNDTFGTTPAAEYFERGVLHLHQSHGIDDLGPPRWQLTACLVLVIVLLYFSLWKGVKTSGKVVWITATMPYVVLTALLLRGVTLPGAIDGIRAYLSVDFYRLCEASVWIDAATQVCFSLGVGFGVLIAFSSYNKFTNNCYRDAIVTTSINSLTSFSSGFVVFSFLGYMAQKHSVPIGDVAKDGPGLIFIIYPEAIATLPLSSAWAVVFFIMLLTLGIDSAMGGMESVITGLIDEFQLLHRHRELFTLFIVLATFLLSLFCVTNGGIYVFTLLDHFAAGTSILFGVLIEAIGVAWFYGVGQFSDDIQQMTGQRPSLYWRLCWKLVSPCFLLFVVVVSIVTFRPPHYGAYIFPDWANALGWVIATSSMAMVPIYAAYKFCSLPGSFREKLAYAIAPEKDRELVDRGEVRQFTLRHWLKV

[14] = biological target: T2, Muscarinic acetylcholine receptor M1; assay: Inhibition of M1 receptor (unknown origin) by radioligand binding assay
Procedure, shortened: (§1)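 Radioligand competition binding; the value is reported as a Ki.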

[15] = biological target: Muscarinic acetylcholine receptor M2 (Homo sapiens, UniProt P08172); assay: Inhibition of M2 receptor (unknown origin) by radioligand binding assay; procedure, shortened: as §1
Chain of Muscarinic acetylcholine receptor M2 (P08172 whole entry): as the sequence (P08172 whole entry) above

[16] = biological target: Muscarinic acetylcholine receptor M5 (Homo sapiens, UniProt P08912); assay: Inhibition of M5 receptor (unknown origin) by radioligand binding assay
Chain of Muscarinic acetylcholine receptor M5 (P08912 whole entry): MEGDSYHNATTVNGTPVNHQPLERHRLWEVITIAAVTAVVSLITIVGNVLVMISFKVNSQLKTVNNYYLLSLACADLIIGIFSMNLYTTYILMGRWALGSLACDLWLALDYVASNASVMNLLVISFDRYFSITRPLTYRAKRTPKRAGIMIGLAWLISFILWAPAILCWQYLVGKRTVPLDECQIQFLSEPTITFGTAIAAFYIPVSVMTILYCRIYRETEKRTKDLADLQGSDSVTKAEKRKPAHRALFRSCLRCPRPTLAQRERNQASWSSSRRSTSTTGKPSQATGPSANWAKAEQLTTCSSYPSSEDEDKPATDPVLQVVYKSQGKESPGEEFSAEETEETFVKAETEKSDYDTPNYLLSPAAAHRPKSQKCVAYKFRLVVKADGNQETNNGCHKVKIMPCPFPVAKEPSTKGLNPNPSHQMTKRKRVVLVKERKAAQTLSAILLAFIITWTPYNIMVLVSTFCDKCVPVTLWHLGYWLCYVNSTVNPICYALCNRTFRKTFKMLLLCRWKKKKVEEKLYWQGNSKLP

[17] = biological target: T4, Lethal(3)malignant brain tumor-like protein 3 (Homo sapiens) (UniProt Q96JM7); assay: Binding affinity to GFP-tagged full length L3MBTL3 (unknown origin) assessed as protein half life at 1 uM
T4 sequence (whole entry): T1 sequence (Q96JM7 whole entry)

[18] = biological target: T4, Lethal(3)malignant brain tumor-like protein 3 (Homo sapiens); settings: dose 0.5 µM
[19] = biological target: T4, Lethal(3)malignant brain tumor-like protein 3 (Homo sapiens); settings: dose 0.1 µM
[20] = biological target: T4, Lethal(3)malignant brain tumor-like protein 3 (Homo sapiens); settings: dose 0.01 µM
[21] = biological target: T1, Lethal(3)malignant brain tumor-like protein 3; assay: Binding affinity to GFP-3MBT tagged L3MBTL3 (unknown origin) assessed as diffusion coefficient at 1 uM (reference value: 0.1272 um2/s)
[22] = biological target: T1, Lethal(3)malignant brain tumor-like protein 3; assay: Binding affinity to GFP-3MBT tagged L3MBTL3 (unknown origin) assessed as diffusion coefficient at 0.5 uM (reference value: 0.1272 um2/s)
[23] = biological target: T1, Lethal(3)malignant brain tumor-like protein 3; assay: Binding affinity to GFP-3MBT tagged L3MBTL3 (unknown origin) assessed as diffusion coefficient at 0.05 uM (reference value: 0.1272 um2/s)

Question: With `O=C(c1ccc(C(=O)N2CCC(N3CCCC3)CC2)c(Nc2ccccc2)c1)N1CCC(N2CCCC2)CC1` as the molecule, how does the Activity (Homo sapiens) read?
Answer: inactive

Question: And the Kd [1]?
Answer: 120 nM

Question: And the Kb [2]?
Answer: 2240 nM

Question: And the Activity [3]?
Answer: inactive

Question: And the Activity [4]?
Answer: inactive

Question: And the IC50 [5]?
Answer: > 30000 nM

Question: And the IC50 [6]?
Answer: 11000 nM

Question: And the Kd [7]?
Answer: 1000 nM

Question: And the Kd [8]?
Answer: 3100 nM

Question: What about the IC50 [9] of the same molecule?
Answer: > 30000 nM

Question: And the IC50 (TP53-binding protein 1 [10])?
Answer: 4000 nM

Question: What about the Kd (TP53-binding protein 1 [11]) of the same molecule?
Answer: > 31000 nM

Question: And the Ki [12]?
Answer: 860 nM

Question: And the Ki [13]?
Answer: > 10000 nM

Question: What about the Ki [14] of the same molecule?
Answer: 97 nM

Question: What about the Ki [15] of the same molecule?
Answer: 72 nM

Question: What about the Ki [16] of the same molecule?
Answer: 4300 nM

Question: And the T1/2 [17]?
Answer: 19.9 s

Question: And the T1/2 [18]?
Answer: 20.3 s

Question: And the T1/2 [19]?
Answer: 20.1 s

Question: What about the T1/2 [20] of the same molecule?
Answer: 7 s

Question: What about the Diffusion coefficient [21] of the same molecule?
Answer: 0.284 um2/s

Question: And the Diffusion coefficient [22]?
Answer: 0.297 um2/s

Question: And the Diffusion coefficient [23]?
Answer: 0.156 um2/s

— ChEMBL document CHEMBL5712070, “Discovery of a chemical probe for the L3MBTL3 methyllysine reader domain” (Nat Chem Biol, 2013)
